Calls of active or inactive are those of the source. No cut-off for these calls is given here.
Experiments:
A549 [1] = experiment: Induction of morphological changes in human A549 cells assessed as increase in floating cells without adhering ability up to 2.5 uM preincubated for 1 hr followed by 0.77 mW/cm2 white light irradiation for 80 mins measured after 24 hrs by phase contrast microscopy; format: functional, cell-based
Procedure, shortened: (§1)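 A549 cells (1×10^5/well) on coverslips given vehicle (0.1% DMSO) or compound (0.625, 1.25, 2.5 µM) for 1 h, then irradiated 80 min (0.77 mW/cm²); kept 24 h in regular medium and examined unstained by phase-contrast microscopy (40× objective); representative fields imaged; experiments done three times.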

A549 [2] = experiment: Induction of apoptosis in human A549 cells assessed as pro-caspase 3 level at 2.5 uM preincubated for 1 hr followed by 0.77 mW/cm2 white light irradiation for 80 mins measured after 24 hrs by immunoblot analysis relative to control; format: functional
Procedure, shortened: (§2)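 Whole-cell extracts from A549 cells (1×10^6) treated with 0 or 2.5 µM compound, photo-exposed 80 min, lysed in Tris pH 7.4/NaCl/EDTA/Triton with protease inhibitors; 30 µg protein on 12% SDS-PAGE, nitrocellulose, milk block, caspase-3 antibody overnight 4 °C, HRP secondary, chemiluminescence; band ratio to normal control (=1) after loading-control normalisation.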

[3] = Photocytotoxicity against human WI38 cells at 50 uM using 0.77 mW/cm2 white light irradiation by MTT assay; format: toxicity, cell-based; conditions: wi-38, 50 µM
[4] = (§3) Cell cycle arrest in human A549 cells assessed as accumulation at subG1 phase at 2.5 uM preincubated for 1 hr followed by 0.77 mW/cm2 white light irradiation for 80 mins measured after 24 hrs in presence of 50 uM of beta-carotene by propidium iodide staining based flow cytometry (reference value: 8.2 +/- 1.1%); format: functional
[5] = Induction of apoptosis in human A549 cells assessed as accumulation at subG1 phase up to 50 uM measured after 24 hrs under dark condition by propidium iodide staining based flow cytometry; format: cell-based; conditions: a549, 24 h
Procedure, shortened: (§4)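 Cells exposed 1 h to compound (5-50 µM; vehicle 0.1% DMSO), washed, then irradiated (0.77 mW/cm²) for 0, 30 or 80 min; after serum addition kept 24 h. PI/RNase A staining in hypotonic 0.1% citrate-0.1% Triton X-100, 30 min, 37 °C; sub-G1 peak by flow cytometry, debris gated out, ≥2×10^4 cells; five replicates, mean ± SEM.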

[6] = Cell cycle arrest in human A549 cells assessed as accumulation at subG1 phase at 2.5 uM preincubated for 1 hr followed by 0.77 mW/cm2 white light irradiation for 80 mins measured after 24 hrs by propidium iodide staining based flow cytometry (reference value: 8.2 +/- 1.1%); format: functional
[7] = Drug uptake in human A549 cells assessed as mean fluorescence intensity at 2.5 uM after 24 hrs by flow cytometry (reference value: 5.4 +/- 1.5); format: ADME, cell-based; conditions: a549, 24 h
Bos taurus [8] = organism: Bos taurus; experiment: Binding affinity to calf thymus duplex DNA by UV-visible spectra analysis
[9] = Toxicity in human A549 cells assessed as alteration in cell morphology at 100 nM measured up to 4 hrs in dark by confocal microscopy; format: cell-based; conditions: a549, 4 h, 0.1 µM
[10] = Drug uptake in mitochondria of human A549 cells at 100 nM measured up to 4 hrs by Mito-Tracker green staining based confocal microscopy; format: ADME; conditions: a549, 4 h, 0.1 µM
Procedure, shortened: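 Overnight-seeded A549 cells loaded with dye (100 nM), incubation periods 0.5-4 h tested, then ER-Tracker Green (500 nM) or MitoTracker Green (100 nM) for 30 min at 37 °C; washed, confocal imaging: trackers ex 488/em 500-530 nm, dye ex 543/em 560-640 nm; overlap of images judged.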

A549 [11] = experiment: Induction of apoptosis in human A549 cells assessed as accumulation at subG1 phase at 5 to 50 uM preincubated for 1 hr followed by 0.77 mW/cm2 white light irradiation for 30 mins measured after 24 hrs by propidium iodide staining based flow cytometry relative to control; format: functional; procedure, shortened: as §4
[12] = as §3, with “100” for “50”; format: functional
[13] = Drug uptake in human L-132 cells assessed as mean fluorescence intensity at 2.5 uM after 8 hrs by flow cytometry (reference value: 4.6 +/- 1.2); format: ADME, cell-based; conditions: l132, 8 h
[14] = Cytotoxicity against human WI38 cells assessed as reduction in cell viability at 50 uM under dark condition by MTT assay; format: toxicity, cell-based; conditions: wi-38, 50 µM
[15] = Cytotoxicity against human A549 cells assessed as decrease in cell viability up to 200 uM after 48 hrs under dark condition by MTT assay; format: toxicity, cell-based; conditions: a549, 48 h
Procedure, shortened: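 Dark toxicity: A549 cells treated as in the MTT protocol (1 h compound exposure, serum-free medium, washed) with no light, then assessed at 48 h by MTT (0.5 mg/mL, 6 h, formazan in HCl/SDS, A550).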

[16] = Cytotoxicity against human L-132 cells assessed as reduction in cell viability at 50 uM under dark condition by MTT assay; format: toxicity, cell-based; conditions: l132, 50 µM
A549 [17] = experiment: Induction of apoptosis in human A549 cells assessed as increase in caspase 8 activity at 2.5 uM preincubated for 1 hr followed by 0.77 mW/cm2 white light irradiation for 80 mins measured after 16 hrs by fluorimetric method relative to control; format: functional
Procedure, shortened: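 A549 cells (1×10^6) given compound 2.5 µM for 1 h, then light 80 min; caspase activities measured at 16 h in whole-cell extracts with kits, colorimetric for caspase-3 and fluorimetric for caspase-8; untreated photo-exposed cells as control; five replicates, mean ± SEM.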

[18] = Cell cycle arrest in human A549 cells assessed as accumulation at subG1 phase at 2.5 uM preincubated for 1 hr followed by 0.77 mW/cm2 white light irradiation for 80 mins measured after 24 hrs in presence of 5 mM of NAC by propidium iodide staining based flow cytometry (reference value: 8.2 +/- 1.1%); format: functional
Bos taurus [19] = organism: Bos taurus; experiment: Binding affinity to calf thymus duplex DNA assessed as decrease in intensities of maximum absorption at 50 uM by spectrophotometric titration analysis
[20] = Induction of apoptosis in human A549 cells assessed as caspase 3 activation at 2.5 uM preincubated measured after 24 hrs under dark condition by immunoblot analysis; format: cell-based; conditions: a549, 24 h
[21] = Drug uptake in human A549 cells assessed as mean fluorescence intensity at 2.5 uM after 4 hrs by flow cytometry (reference value: 5.4 +/- 1.5); format: ADME, cell-based; conditions: a549, 4 h
A549 [22] = experiment: Induction of apoptosis in human A549 cells assessed as pro-caspase 3 level at 2.5 uM preincubated for 1 hr followed by 0.77 mW/cm2 white light irradiation for 80 mins measured after 4 hrs by immunoblot analysis relative to control; format: functional; procedure, shortened: as §2
A549 [23] = experiment: Induction of morphological changes in human A549 cells assessed as irregular disruptions in optical diffraction halo preincubated for 1 hr followed by 0.77 mW/cm2 white light irradiation for 80 mins measured after 24 hrs by phase contrast microscopy; format: functional, cell-based; procedure, shortened: as §1
[24] = Photocytotoxicity against human L-132 cells at 50 uM using 0.77 mW/cm2 white light irradiation by MTT assay; format: toxicity, cell-based; conditions: l132, 50 µM
[25] = Drug uptake in human L-132 cells assessed as mean fluorescence intensity at 2.5 uM after 4 hrs by flow cytometry (reference value: 4.6 +/- 1.2); format: ADME, cell-based; conditions: l132, 4 h

CCC1=C(C)C2=C(C)c3c(C)c(CC)c(C)n3[B-](F)(F)[N+]2=C1/C=C/c1ccc(O[C@H]2O[C@H](CO)[C@@H](O)[C@H](O)[C@H]2O)cc1
Activity (A549 [1]): Active | fold change (FC) (A549 [2]): 0.2 | Activity [3]: 5 to 7% | Activity [4]: 51.8% | Activity [5]: Non-Toxic | Activity [6]: 68.8% | Flu intensity [7]: 46.7 | Kb (Bos taurus [8]): 1.8 ×10⁴ /M | Activity [9]: Non-Toxic | Drug uptake [10]: Active | fold change (FC) (A549 [11]): 2.8 - 3.3 | Activity [12]: 43.2% | Flu intensity [13]: 49.5 | Activity [14]: Non-Toxic | Activity [15]: Non-Toxic | Activity [16]: Non-Toxic | fold change (FC) (A549 [17]): 6.2 | Activity [18]: 46.5% | Activity (Bos taurus [19]): Active | Activity [20]: Non-Toxic | Flu intensity [21]: 66.2 to 68.9 | fold change (FC) (A549 [22]): 0.8 | Activity (A549 [23]): Dose-dependent effect | Activity [24]: 5 to 7% | Flu intensity [25]: 56.8

— ChEMBL document CHEMBL3865807, “Syntheses and photodynamic activity of some glucose-conjugated BODIPY dyes” (Eur J Med Chem, 2016)
